The results in this text go back to ChEMBL document CHEMBL1765053, “Synthetic mimics of antimicrobial peptides from triaryl scaffolds” (J Med Chem, 2011).

In brackets after ≈: the same amount, converted by molar mass.

Data set [1] deals with Escherichia coli. Description: Antibacterial activity against Escherichia coli ATCC 25922 after 18 hrs by microbroth dilution method. It counts as functional. The conditions noted are these: ATCC 25922, 18 h. In a few lines:
(§1)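 Hancock modification of CLSI broth microdilution, adjusted to limit compound adsorption to surfaces and precipitation. Bacteria grown overnight in Mueller-Hinton broth at 37 °C. Compounds tested as di-TFA salts or diamine, from DMSO/Hancock solution (0.01% acetic acid, 0.2% BSA) 2-fold stocks diluted 10-fold into culture. Final 100 to 0.05 μg/mL, duplicate. Growth read as OD600 after 18 h at 37 °C. MIC taken as >90% growth inhibition.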
(In general: In broth dilution the organism is exposed to a series of concentrations in liquid medium.)

A short description of data set [2]: Toxicity in human RBC assessed as hemolysis after 1 hr. It counts as cell-based, Erythrocyte. The note with it: human red blood cells (RBC). In a few lines: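 RBCs spun down from human whole blood and diluted in TBS to a 0.22% stock suspension. Serial 1:2 dilutions of compound in water added, highest final 1000 μg/mL. Shaken 1 h at 37 °C, then centrifuged 3000 rpm for 5 min. Supernatant diluted into water and released hemoglobin quantified. HC50 is the lowest concentration lysing 50% of RBCs.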

Data set [3] relates to Klebsiella pneumoniae. Kind of data set: Antibacterial activity against Klebsiella pneumoniae ATCC 13883 after 18 hrs by microbroth dilution method. The note with it: ATCC 13883, 18 h. It counts as functional. In a few lines: as §1
In data set [4] the test system is Staphylococcus aureus. Description: Antibacterial activity against Staphylococcus aureus ATCC 27660 after 18 hrs by microbroth dilution method. It counts as functional. The note with it: ATCC 27660, 18 h. In a few lines: as §1

Turning to `NCCC(=O)Nc1ccc(C(F)(F)F)cc1-c1ccc(-c2cc(C(F)(F)F)ccc2NC(=O)CCN)nc1.O=C(O)C(F)(F)F.O=C(O)C(F)(F)F`, the values for the minimum inhibitory concentration (MIC) in data set [1], in data set [3] and in data set [4] were 50 µg/mL, above 100 µg/mL and 25 µg/mL, respectively. For the same molecule, the HC50 (as a rule, the concentration that lyses half of the red blood cells) at 1 h in data set [2] amounted to 356 µg/mL.

`CC(C)(C)c1ccc(NC(=O)CCCCN)c(-c2ccc(-c3cc(C(C)(C)C)ccc3NC(=O)CCCCN)cc2)c1.O=C(O)C(F)(F)F.O=C(O)C(F)(F)F`: the MIC (commonly the lowest concentration found to suppress growth) was 6.25 µg/mL in data set [1], 12.5 µg/mL in data set [3] and 3.13 µg/mL in data set [4]. In addition, in data set [2], the HC50 at 1 h came out at 34.5 µg/mL.

For the molecule `CC(C)(C)c1ccc(NC(=O)CCN)c(-c2ccc(-c3cc(C(C)(C)C)ccc3NC(=O)CCN)nn2)c1.O=C(O)C(F)(F)F.O=C(O)C(F)(F)F`, the minimal inhibitory concentration (MIC) in data set [1] was 50 µg/mL; in data set [3], 100 µg/mL; in data set [4], 12.5 µg/mL. In addition, the HC50 at 1 h in data set [2] was determined as 82.5 µg/mL.

For the molecule `NCCC(=O)Nc1ccc(C(F)(F)F)cc1-c1ccc(-c2cc(C(F)(F)F)ccc2NC(=O)CCN)nn1.O=C(O)C(F)(F)F.O=C(O)C(F)(F)F`, the MIC was found to be 50 µg/mL in data set [1], 50 µg/mL in data set [3] and 25 µg/mL in data set [4]. In addition, the HC50 at 1 h in data set [2] amounted to 191 µg/mL.

Take `CC(C)(C)c1ccc(NC(=O)CCCCN)c(-c2ccc(-c3cc(C(C)(C)C)ccc3NC(=O)CCCCN)nn2)c1`: the MIC in data set [1] was 25 µg/mL (≈ 43.6 µM); in data set [3], 25 µg/mL (≈ 43.6 µM); in data set [4], 12.5 µg/mL (≈ 21.8 µM).

In the case of `NCCC(=O)Nc1ccc(C(F)(F)F)cc1-c1ccc(-c2cc(C(F)(F)F)ccc2NC(=O)CCN)cc1.O=C(O)C(F)(F)F.O=C(O)C(F)(F)F`, the MIC was found to be 12.5 µg/mL in data set [1], 25 µg/mL in data set [3] and 3.13 µg/mL in data set [4]. The HC50 at 1 h in data set [2] is 36.5 µg/mL.

In the case of `CC(C)(C)c1ccc(NC(=O)CCCCNC(=N)N)c(-c2ccc(-c3cc(C(C)(C)C)ccc3NC(=O)CCCCNC(=N)N)cc2)c1.O=C(O)C(F)(F)F.O=C(O)C(F)(F)F`, the MIC in data set [1] turned out to be 6.25 µg/mL; in data set [3] it was 12.5 µg/mL; in data set [4] it was 0.78 µg/mL. Also, the HC50 at 1 h in data set [2] came out at 12.8 µg/mL.

Turning to `NCCC(=O)Nc1ccccc1-c1ccc(-c2ccccc2NC(=O)CCN)nn1.O=C(O)C(F)(F)F.O=C(O)C(F)(F)F`, the MIC is 50 µg/mL in data set [1], above 50 µg/mL in data set [3] and 50 µg/mL in data set [4]. Further, in data set [2], the 50% haemolytic concentration (HC50) at 1 h was above 1000 µg/mL.

Consider `CC(C)(C)c1ccc(NC(=O)CCN)c(-c2ccc(-c3cc(C(C)(C)C)ccc3NC(=O)CCN)nc2)c1.O=C(O)C(F)(F)F.O=C(O)C(F)(F)F`, for which the MIC stood at 12.5 µg/mL in data set [1], 25 µg/mL in data set [3] and 12.5 µg/mL in data set [4]. Besides, the HC50 at 1 h in data set [2] stood at 39 µg/mL.

Consider “H-GIGKFLKKAKKFGKAFVKILKK-NH2 [PEXIGANAN]”, for which the MIC stood at 16 µg/mL in data set [1] and 8 µg/mL in data set [4]. Moreover, the HC50 at 1 h in data set [2] amounted to 120 µg/mL.

Turning to `CC(C)(C)c1ccc(NC(=O)CCN)c(-c2ccc(-c3cc(C(C)(C)C)ccc3NC(=O)CCN)cc2)c1.O=C(O)C(F)(F)F.O=C(O)C(F)(F)F`, the MIC in data set [1] amounted to 6.25 µg/mL; in data set [3], 12.5 µg/mL; in data set [4] it was 3.13 µg/mL. For the same molecule, the HC50 at 1 h in data set [2] was found to be 6.46 µg/mL.
